Results collected from several papers.
Target: TGF-beta receptor type-1 (TGFBR1, Homo sapiens, UniProt P36897)
One construct used (P36897 34-503): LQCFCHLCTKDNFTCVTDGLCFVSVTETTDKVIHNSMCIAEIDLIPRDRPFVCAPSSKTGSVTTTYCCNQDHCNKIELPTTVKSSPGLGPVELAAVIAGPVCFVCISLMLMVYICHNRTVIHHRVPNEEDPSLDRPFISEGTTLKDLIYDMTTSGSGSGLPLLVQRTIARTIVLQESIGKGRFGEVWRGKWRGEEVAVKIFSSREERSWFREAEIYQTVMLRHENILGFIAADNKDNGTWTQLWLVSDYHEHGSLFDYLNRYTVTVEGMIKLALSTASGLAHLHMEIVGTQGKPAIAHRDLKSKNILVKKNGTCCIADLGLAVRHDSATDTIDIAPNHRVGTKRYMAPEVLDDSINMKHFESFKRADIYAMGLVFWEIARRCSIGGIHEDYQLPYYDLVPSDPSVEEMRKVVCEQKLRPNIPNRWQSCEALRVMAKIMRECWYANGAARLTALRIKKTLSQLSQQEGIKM

N[C@H]1CCN(c2nccc(-c3cnn4ncccc34)n2)C1  remaining binding (binding; 1 µM): 100%
O=C(NCCCN1CCOCC1)c1ccc(Nc2ncc(Cl)c(-c3ccc(Cl)s3)n2)cc1  remaining binding (binding; competition with immobilised ligand; 1 µM): 69%
COc1cnc(Nc2cccc(S(N)(=O)=O)c2)nc1N1CCN(c2ccccc2)C(=O)C1  remaining binding (binding; competition with immobilised ligand; 1 µM): 100%
Cc1cnn2ncc(-c3ccnc(N(C)C)n3)c2c1  remaining binding (binding; 1 µM): 100%
c1cncc(-c2cccc(Nc3nccc(NC4CCCCC4)n3)c2)c1  remaining binding (binding; competition with immobilised ligand; 10 µM): 75%
CC(C)(C)c1ccc(-c2nc(CBr)nn2-c2cccc(O)c2)cc1  remaining binding (cell-free assay; competition with immobilised ligand; 10 µM): 90%
O=C(Nc1c[nH]nc1C(=O)NC1CCNCC1)c1cc(F)cc(F)c1  remaining binding (binding; competition with immobilised ligand; 1 µM): 100%
Cc1c(C(=O)O)cc(-c2ccc(C3CCNCC3)cc2)c2ccc(-c3ccc(C(F)(F)F)cc3)cc12  remaining binding (cell-free assay; competition with immobilised ligand; 1 µM): 89%
FC(F)(F)Oc1cccc(-c2cnc3ccc(-c4ccncc4)nn23)c1  remaining binding (cell-free assay; competition with immobilised ligand; 5 µM): 83%
Nc1ncc2c(n1)-c1c([nH]c3ccc(C#CC4CC4)cc13)CCCC2  remaining binding (binding; competition with immobilised ligand; 1 µM): 86%
CN([C@@H]1CCc2c(CC(=O)O)c3ccccc3n2C1)S(=O)(=O)c1ccc(F)cc1  remaining binding (cell-free assay; competition with immobilised ligand; 1 µM): 100%
CN(c1nccc(-c2cnn3ncccc23)n1)C1CC1  remaining binding (binding; 1 µM): 32%
CCOCCn1cc(C(=O)Nc2ccc(-n3nc(-c4cccnc4)cc3C(F)(F)F)cn2)ccc1=O  remaining binding (cell-free assay; competition with immobilised ligand; 1 µM): 100%
C[C@@H]1CCN(c2nccc(-c3cnn4ncccc34)n2)C1  remaining binding (binding; 1 µM): 98%
O=S(=O)(NC1CCC(c2cc(F)ccc2F)(S(=O)(=O)c2ccc(Cl)cc2)CC1)C(F)(F)F (stereo not shown)  remaining binding (cell-free assay; competition with immobilised ligand; 1 µM): 100%
c1cnn2ncc(-c3ccnc(N4CCC45COC5)n3)c2c1  remaining binding (binding; 1 µM): 78%
CNC(=O)[C@@H]1CC[C@@H](n2c(-c3ccc4cnccc4c3)nc3ccc(C(=O)NCc4cccc(C(N)=O)c4)cc32)C1  remaining binding (binding; competition with immobilised ligand; 1 µM): 88%
Nc1c(C(=O)NCc2ccc(C(=O)NCCCC3CCCCC3)cc2)cnn1-c1ccccc1  remaining binding (cell-free assay; competition with immobilised ligand; 0.1 µM): 100%
C[C@@H]1CN(c2ccc3ncc(-c4ccc5[nH]nc(C6CC6)c5c4)n3n2)C[C@H](C)O1  remaining binding (binding; competition with immobilised ligand; 50 nM): 100%
CNCc1ccccc1-c1csc([C@@H](C)Nc2nc(C)nc3cc(OC)c(OC)cc23)c1  remaining binding (cell-free assay; competition with immobilised ligand; 1 µM): 74%
Cc1cnc(Nc2ccc(C(=O)N3CCC(N4CCCC4)CC3)cc2)nc1-c1cc2ccccc2s1  remaining binding (binding; competition with immobilised ligand; 1 µM): 48%
Cc1nc(Cc2cccc(C(F)(F)F)c2)sc1-c1ccc(C(N)=O)nc1  remaining binding (cell-free assay; competition with immobilised ligand; 1 µM): 90%
CC1CCCN1c1nccc(-c2cnn3ncccc23)n1 (stereo not shown)  remaining binding (binding; 1 µM): 100%
COc1ccc2c(c1)O[C@H](c1ccc(OC)c(OC)c1)C[C@@H]2NC(=O)C1(c2ccc3c(c2)OC(F)(F)O3)CC1  remaining binding (cell-free assay; competition with immobilised ligand; 1 µM): 100%
O=C(c1ccc(Nc2ncc(Cl)c(-c3cc4ccccc4s3)n2)cc1)N1CCC(N2CCCC2)CC1  remaining binding (binding; competition with immobilised ligand; 1 µM): 52%
